# Published values collected from several papers.
# Target: Serine/threonine-protein kinase STK11 (STK11, Homo sapiens, UniProt Q15831)
# One construct used (Q15831 1-433): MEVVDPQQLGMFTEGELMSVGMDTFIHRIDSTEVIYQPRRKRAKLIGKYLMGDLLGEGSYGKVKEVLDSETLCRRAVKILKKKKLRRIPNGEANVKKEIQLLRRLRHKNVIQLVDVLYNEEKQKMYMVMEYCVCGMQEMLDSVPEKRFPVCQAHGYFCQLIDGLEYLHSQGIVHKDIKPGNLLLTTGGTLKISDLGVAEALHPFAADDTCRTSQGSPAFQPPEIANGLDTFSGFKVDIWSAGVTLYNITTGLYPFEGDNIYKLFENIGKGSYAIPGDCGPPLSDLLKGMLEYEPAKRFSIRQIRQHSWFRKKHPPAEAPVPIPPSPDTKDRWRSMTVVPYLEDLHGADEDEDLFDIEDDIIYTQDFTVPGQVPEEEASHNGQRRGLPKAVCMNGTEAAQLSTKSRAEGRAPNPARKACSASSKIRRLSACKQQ
SMILES,read-out,mode,method,concentration,quantity,value
N#CC1(c2ccccn2)CCN(Cc2cc(C(=O)O)c(=O)n3ccccc23)CC1,cell-free assay,,competition with immobilised ligand,1 µM,remaining binding,100%
COc1ncccc1-c1cnn2ccc(N3CCN(C(=O)OC(C)C)CC3)nc12,binding,,competition with immobilised ligand,1 µM,remaining binding,9.7%
Cn1cncc1[C@@](O)(COc1ccc(C#N)cc1-c1ccc(OC(F)(F)F)cc1)c1ccc(C#N)cc1,cell-free assay,,competition with immobilised ligand,1 µM,remaining binding,100%
Cc1nn(C)cc1-c1nc2c(N3CCN(Cc4ccc(Cl)cc4)CC3)c(Cl)cnc2[nH]1,binding,,competition with immobilised ligand,1 µM,remaining binding,100%
O=c1[nH]c2ccccc2n1C1CCN(Cc2ccc(-c3[nH]c4cc5ncnc5cc4nc3-c3ccccc3)cc2)CC1,cell-free assay,,,0.5 µM,remaining signal,95.6%
COc1cc(Nc2ncc(F)c(Nc3ccc4c(n3)NC(=O)C(C)(C)O4)n2)cc(OC)c1OC,binding,,,10 µM,inhibition,0%
CC(C)(C)c1cc(C=C(C#N)C#N)cc(Br)c1O,enzyme activity,inhibitor,,0.5 µM,remaining activity,85.2%
Nc1ncc(-c2nc(N3CCOCC3)nc(N3CCOCC3)n2)c(C(F)F)n1,binding,,competition with immobilised ligand,10 µM,remaining binding,91%
